ChEMBL document CHEMBL2331438, “An efficient domino reaction in ionic liquid: synthesis and biological evaluation of some pyrano- and thiopyrano-fused heterocycles” (2013)
In brackets after ≈: the same amount, converted by molar mass.

Legend:
Assay type in all cases: functional
Clostridium tetani = assay: Antibacterial activity against Clostridium tetani MTCC 449 after 24 hrs by broth microdilution method
Escherichia coli = assay: Antibacterial activity against Escherichia coli MTCC 443 after 24 hrs by broth microdilution method
Streptococcus pneumoniae = assay: Antibacterial activity against Streptococcus pneumoniae MTCC 1936 after 24 hrs by broth microdilution method
Vibrio cholerae = assay: Antibacterial activity against Vibrio cholerae MTCC 3906 after 24 hrs by broth microdilution method
Bacillus subtilis = assay: Antibacterial activity against Bacillus subtilis MTCC 441 after 24 hrs by broth microdilution method
Salmonella typhi = assay: Antibacterial activity against Salmonella typhi MTCC 98 after 24 hrs by broth microdilution method
[1] = system: Mycobacterium tuberculosis; assay: Antimycobacterial activity against Mycobacterium tuberculosis H37Rv at 250 ug/ml
In short: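 M. tuberculosis H37Rv tested on L.J. (Löwenstein–Jensen) medium.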

Aspergillus fumigatus = assay: Antifungal activity against Aspergillus fumigatus MTCC 3008 after 48 hrs by broth microdilution method
Candida albicans = assay: Antifungal activity against Candida albicans MTCC 227 after 48 hrs by broth microdilution method
[2] = Antioxidant activity assessed as ascorbic acid equivalent ferric ion reducing activity per 100 gram at 200 ug/ml by FRAP assay
[3] = Salmonella enterica, MTCC 98, 24 h

Compound	MIC (Clostridium tetani) [µg/mL]	MIC (Escherichia coli) [µg/mL]	MIC (Streptococcus pneumoniae) [µg/mL]	MIC (Vibrio cholerae) [µg/mL]	MIC (Bacillus subtilis) [µg/mL]	MIC (Salmonella typhi; Salmonella enterica subsp. enterica serovar Typhi) [µg/mL]	inhibition at 250 µg/mL [1] [%]	MIC (Clostridium tetani; MTCC 449, 24 h) [µg/mL]	MIC (Escherichia coli; MTCC 443, 24 h) [µg/mL]	MIC (Aspergillus fumigatus; MTCC 3008, 48 h) [µg/mL]	MIC (Streptococcus pneumoniae; MTCC 1936, 24 h) [µg/mL]	MIC (Vibrio cholerae; MTCC 3906, 24 h) [µg/mL]	MIC (Candida albicans; MTCC 227, 48 h) [µg/mL]	Activity [2] [mmol]	MIC (Bacillus subtilis; MTCC 441, 24 h) [µg/mL]	MIC (Salmonella typhi; [3]) [µg/mL]	MIC (Aspergillus fumigatus) [µg/mL]	MIC (Candida albicans) [µg/mL]
GENTAMICIN	5	0.05	0.5	5	1	5	–	–	–	–	–	–	–	–	–	–	–	–
Cc1nn(-c2ccccc2Cl)c2c1[C@@H]1c3cc4cccc(C)c4nc3SC[C@@H]1C(C)(C)O2 (single isomer, unassigned)	–	–	–	–	–	–	50	100 (≈ 216 µM)	200 (≈ 433 µM)	500 (≈ 1080 µM)	250 (≈ 541 µM)	200 (≈ 433 µM)	250 (≈ 541 µM)	115	250 (≈ 541 µM)	100 (≈ 216 µM)	–	–
Cc1ccc(-n2nc(C)c3c2OC(C)(C)[C@H]2CSc4nc5c(C)cccc5cc4[C@@H]32)cc1 (single isomer, unassigned)	–	–	–	–	–	–	91	200 (≈ 453 µM)	125 (≈ 283 µM)	500 (≈ 1130 µM)	100 (≈ 226 µM)	200 (≈ 453 µM)	250 (≈ 566 µM)	161	100 (≈ 226 µM)	125 (≈ 283 µM)	–	–
Cc1ccc(-n2nc(C)c3c2OC[C@H]2CSc4nc5c(C)cccc5cc4[C@@H]32)cc1	–	–	–	–	–	–	63	250 (≈ 605 µM)	100 (≈ 242 µM)	200 (≈ 484 µM)	200 (≈ 484 µM)	125 (≈ 302 µM)	1000 (≈ 2420 µM)	112	200 (≈ 484 µM)	125 (≈ 302 µM)	–	–
Cc1nn(-c2ccccc2)c2c1[C@@H]1c3c(ccc4c(C)cc(=O)oc34)OC[C@@H]1CO2	–	–	–	–	–	–	65	250 (≈ 624 µM)	250 (≈ 624 µM)	> 1000	250 (≈ 624 µM)	250 (≈ 624 µM)	> 1000	120	500 (≈ 1250 µM)	200 (≈ 499 µM)	–	–
Cc1cccc2cc3c(nc12)SC[C@@H]1COc2c(c(-c4ccccc4)nn2-c2ccccc2)[C@H]31	–	–	–	–	–	–	9	125 (≈ 271 µM)	100 (≈ 217 µM)	> 1000	200 (≈ 433 µM)	200 (≈ 433 µM)	> 1000	101	200 (≈ 433 µM)	125 (≈ 271 µM)	–	–
Cc1nn(-c2ccc(Cl)c(Cl)c2)c2c1[C@@H]1c3c(ccc4c(C)cc(=O)oc34)OC[C@@H]1C(C)(C)O2	–	–	–	–	–	–	70	250 (≈ 503 µM)	200 (≈ 402 µM)	500 (≈ 1010 µM)	250 (≈ 503 µM)	125 (≈ 251 µM)	200 (≈ 402 µM)	150	250 (≈ 503 µM)	250 (≈ 503 µM)	–	–
Cc1nn(-c2ccc([N+](=O)[O-])cc2)c2c1[C@@H]1c3c(ccc4c(C)cc(=O)oc34)OC[C@@H]1C(C)(C)O2	–	–	–	–	–	–	88	200 (≈ 422 µM)	200 (≈ 422 µM)	500 (≈ 1060 µM)	200 (≈ 422 µM)	200 (≈ 422 µM)	250 (≈ 528 µM)	138	200 (≈ 422 µM)	125 (≈ 264 µM)	–	–
O=C(N[C@H](CO)[C@H](O)c1ccc([N+](=O)[O-])cc1)C(Cl)Cl [CHLORAMPHENICOL]	–	–	–	–	–	–	–	50 (≈ 155 µM)	50 (≈ 155 µM)	–	50 (≈ 155 µM)	50 (≈ 155 µM)	–	–	50 (≈ 155 µM)	50 (≈ 155 µM)	–	–
Cc1nn(-c2ccccc2)c2c1[C@@H]1c3cc4cccc(C)c4nc3SC[C@@H]1C(C)(C)O2 (single isomer, unassigned)	–	–	–	–	–	–	49	100 (≈ 234 µM)	200 (≈ 468 µM)	1000 (≈ 2340 µM)	100 (≈ 234 µM)	125 (≈ 292 µM)	> 1000	83.5	250 (≈ 585 µM)	100 (≈ 234 µM)	–	–
COC1=CC(=O)C[C@@H](C)[C@]12Oc1c(Cl)c(OC)cc(OC)c1C2=O [GRISEOFULVIN]	–	–	–	–	–	–	–	–	–	100 (≈ 283 µM)	–	–	500 (≈ 1420 µM)	–	–	–	–	–
Cc1nn(-c2ccc(Cl)c(Cl)c2)c2c1[C@@H]1c3cc4cccc(C)c4nc3SC[C@@H]1CO2	–	–	–	–	–	–	38	250 (≈ 534 µM)	250 (≈ 534 µM)	1000 (≈ 2130 µM)	62.5 (≈ 133 µM)	250 (≈ 534 µM)	500 (≈ 1070 µM)	61.7	200 (≈ 427 µM)	250 (≈ 534 µM)	–	–
Cc1nn(-c2cccc(Cl)c2)c2c1[C@@H]1c3cc4cccc(C)c4nc3SC[C@@H]1CO2	–	–	–	–	–	–	82	200 (≈ 461 µM)	250 (≈ 576 µM)	200 (≈ 461 µM)	250 (≈ 576 µM)	200 (≈ 461 µM)	1000 (≈ 2300 µM)	125	250 (≈ 576 µM)	500 (≈ 1150 µM)	–	–
Cc1cc(=O)oc2c3c(ccc12)OC[C@H]1[C@@H]3c2c(-c3ccccc3)nn(-c3ccccc3)c2OC1(C)C	–	–	–	–	–	–	80	100 (≈ 204 µM)	125 (≈ 255 µM)	> 1000	125 (≈ 255 µM)	125 (≈ 255 µM)	1000 (≈ 2040 µM)	160	200 (≈ 408 µM)	100 (≈ 204 µM)	–	–
Cc1nn(-c2cc(Cl)ccc2Cl)c2c1[C@@H]1c3cc4cccc(C)c4nc3SC[C@@H]1CO2	–	–	–	–	–	–	49	100 (≈ 213 µM)	62.5 (≈ 133 µM)	1000 (≈ 2130 µM)	250 (≈ 534 µM)	100 (≈ 213 µM)	1000 (≈ 2130 µM)	129	100 (≈ 213 µM)	200 (≈ 427 µM)	–	–
Cc1nn(-c2cc(Cl)ccc2Cl)c2c1[C@@H]1c3cc4ccccc4nc3SC[C@@H]1CO2	–	–	–	–	–	–	–	–	250 (≈ 550 µM)	> 1000	200 (≈ 440 µM)	–	500 (≈ 1100 µM)	158	100 (≈ 220 µM)	–	–	–
Cc1ccc(-n2nc(C)c3c2OC[C@H]2CSc4nc5ccccc5cc4[C@@H]32)cc1	–	–	–	–	–	–	33	200 (≈ 501 µM)	125 (≈ 313 µM)	1000 (≈ 2500 µM)	62.5 (≈ 156 µM)	200 (≈ 501 µM)	1000 (≈ 2500 µM)	121	200 (≈ 501 µM)	125 (≈ 313 µM)	–	–
Cc1nn(-c2ccccc2)c2c1[C@@H]1c3cc4ccccc4nc3SC[C@@H]1CO2	–	–	–	–	–	–	87	62.5 (≈ 162 µM)	100 (≈ 259 µM)	500 (≈ 1300 µM)	200 (≈ 519 µM)	100 (≈ 259 µM)	500 (≈ 1300 µM)	126	200 (≈ 519 µM)	125 (≈ 324 µM)	–	–
Cc1nn(-c2ccc(Cl)c(Cl)c2)c2c1[C@@H]1c3c(ccc4c(C)cc(=O)oc34)OC[C@@H]1CO2	–	–	–	–	–	–	20	100 (≈ 213 µM)	250 (≈ 533 µM)	500 (≈ 1070 µM)	250 (≈ 533 µM)	125 (≈ 266 µM)	500 (≈ 1070 µM)	120	250 (≈ 533 µM)	250 (≈ 533 µM)	–	–
Cc1nn(-c2ccc([N+](=O)[O-])cc2)c2c1[C@@H]1c3cc4cccc(C)c4nc3SC[C@@H]1CO2	–	–	–	–	–	–	20	200 (≈ 450 µM)	100 (≈ 225 µM)	> 1000	200 (≈ 450 µM)	250 (≈ 562 µM)	> 1000	49.8	250 (≈ 562 µM)	62.5 (≈ 141 µM)	–	–
Cc1ccc(-n2nc(C)c3c2OC(C)(C)[C@H]2COc4ccc5c(C)cc(=O)oc5c4[C@@H]32)cc1	–	–	–	–	–	–	32	250 (≈ 565 µM)	100 (≈ 226 µM)	250 (≈ 565 µM)	100 (≈ 226 µM)	500 (≈ 1130 µM)	250 (≈ 565 µM)	240	250 (≈ 565 µM)	250 (≈ 565 µM)	–	–
Cc1nn(-c2cccc(Cl)c2)c2c1[C@@H]1c3c(ccc4c(C)cc(=O)oc34)OC[C@@H]1CO2	–	–	–	–	–	–	19	62.5 (≈ 144 µM)	100 (≈ 230 µM)	250 (≈ 575 µM)	62.5 (≈ 144 µM)	250 (≈ 575 µM)	1000 (≈ 2300 µM)	158	200 (≈ 460 µM)	200 (≈ 460 µM)	–	–
Cc1ccc(-n2nc(C)c3c2OC[C@H]2COc4ccc5c(C)cc(=O)oc5c4[C@@H]32)cc1	–	–	–	–	–	–	32	200 (≈ 483 µM)	200 (≈ 483 µM)	250 (≈ 603 µM)	250 (≈ 603 µM)	200 (≈ 483 µM)	1000 (≈ 2410 µM)	213	250 (≈ 603 µM)	250 (≈ 603 µM)	–	–
c1ccc(-c2nn(-c3ccccc3)c3c2[C@@H]2c4cc5ccccc5nc4SC[C@@H]2CO3)cc1	–	–	–	–	–	–	40	250 (≈ 559 µM)	100 (≈ 223 µM)	250 (≈ 559 µM)	250 (≈ 559 µM)	250 (≈ 559 µM)	500 (≈ 1120 µM)	105	200 (≈ 447 µM)	250 (≈ 559 µM)	–	–
O=C(O)c1cn(C2CC2)c2cc(N3CCNCC3)c(F)cc2c1=O [CIPROFLOXACIN]	–	–	–	–	–	–	–	–	25 (≈ 75.4 µM)	–	50 (≈ 151 µM)	25 (≈ 75.4 µM)	–	–	–	25 (≈ 75.4 µM)	–	–
CC1(C)S[C@@H]2[C@H](NC(=O)[C@H](N)c3ccccc3)C(=O)N2[C@H]1C(=O)O [AMPICILLIN]	–	–	–	–	–	–	–	250 (≈ 715 µM)	100 (≈ 286 µM)	–	100 (≈ 286 µM)	100 (≈ 286 µM)	–	–	250 (≈ 715 µM)	100 (≈ 286 µM)	–	–
NYSTATIN	–	–	–	–	–	–	–	–	–	–	–	–	–	–	–	–	100	100
Cc1nn(-c2cc(Cl)ccc2Cl)c2c1[C@@H]1c3c(ccc4c(C)cc(=O)oc34)OC[C@@H]1C(C)(C)O2	–	–	–	–	–	–	–	–	100 (≈ 201 µM)	500 (≈ 1010 µM)	100 (≈ 201 µM)	–	500 (≈ 1010 µM)	187	100 (≈ 201 µM)	–	–	–
CCn1cc(C(=O)O)c(=O)c2cc(F)c(N3CCNCC3)cc21 [NORFLOXACIN]	–	–	–	–	–	–	–	50 (≈ 157 µM)	10 (≈ 31.3 µM)	–	10 (≈ 31.3 µM)	10 (≈ 31.3 µM)	–	–	100 (≈ 313 µM)	10 (≈ 31.3 µM)	–	–
